Assay results as given in ChEMBL document CHEMBL4823321, “Improving the Adjuvanticity of Small Molecule Immune Potentiators Using Covalently Linked NF-κB Modulators” (ACS Med Chem Lett, 2021).
Active and inactive are the calls of the source. The calls are words filed in the database; no cut-off is given here.

How the values were obtained:
[1] = test system: BMDC; experiment: Modulator activity at NF-kappaB in C57BL/6 mouse BMDC cells assessed as increase in cell surface CD40 expression at 200 nM measured after 8 hrs by FACS analysis; assay type: cell-based; settings: filed as modulator
How it was run: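 Murine bone-marrow-derived dendritic cells incubated 8 h with compounds at 200 nM; cells stained for surface CD40 and quantified by flow cytometry.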

[2] = target: TLR7 and TLR8 (Mus musculus) (UniProt P58681+P58682); experiment: Agonist activity at TLR7/8 in mouse RAW-blue cells assessed as immune activation by measuring induction of NFkappaB activation at 500 nM measured after 24 hrs by quanti-blue SEAP reporter gene-based assay; assay type: cell-based; settings: filed as agonist
How it was run: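 RAW-Blue macrophages exposed to compounds at 500 nM for 24 h at 37 °C; NF-κB-driven reporter read-out; triplicate samples; one-way ANOVA against TLR7/8 SMIP.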

[3] = Toxicity in C57BL/6 mouse BMDC cells assessed as induction of inflammation by measuring increase in IL-6 secretion at 200 nM measured after 8 hrs by ELISA; assay type: cell-based; settings: 0.2 µM
How it was run: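 Murine bone-marrow-derived dendritic cells incubated 8 h with compounds at 200 nM; secreted IL-6 quantified by ELISA; triplicate; one-way ANOVA versus TLR7/8 SMIP.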

[4] = test system: RAW264.7; experiment: Antioxidant activity in mouse RAW264.7 cells assessed as reduction in intracellular ROS level measured after 16 hrs by CM-H2DCFDA based flow cytometry analysis relative to TLR7/8 SMIP; assay type: functional
How it was run: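 RAW macrophages incubated with compounds for 16 h, then loaded with CM-H2DCFDA; intracellular ROS fluorescence quantified by flow cytometry.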

[5] = test system: RAW264.7; experiment: Inhibition of NO production in mouse RAW264.7 cells at 500 nM incubated for 16 hrs by Griess reagent based analysis; assay type: functional, cell-based
How it was run: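 Nitrite measured with Griess reagent in supernatants of RAW macrophages incubated 16 h with 500 nM compounds; triplicate; one-way ANOVA versus TLR7/8 SMIP.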

[6] = test system: RAW264.7; experiment: Inhibition of COX-2 expression in mouse RAW264.7 cells at 500 nM incubated for 16 hrs by western blot analysis; assay type: functional, cell-based
How it was run: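 After 16 h with 500 nM compounds, RAW macrophages were lysed; proteins separated by SDS-PAGE, transferred to membrane and probed with anti-COX-2 antibody; triplicate.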

[7] = test system: RAW264.7; experiment: Inhibition of iNOS expression in mouse RAW264.7 cells at 500 nM incubated for 16 hrs by western blot analysis; assay type: functional, cell-based
[8] = test system: Splenocyte; experiment: Induction of innate immunity in C57BL/6 mouse naive splenocyte assessed as increase in cell proliferation at 3 uM measured after 48 hrs by MTT assay; assay type: functional, tissue-based
How it was run: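 Naive splenocytes incubated 48 h with compounds to assess proliferation.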

[9] = Systemic toxicity in CT26 cells xenografted BALB/c mouse tumor model assessed as increase in serum IL-6 level at 20 nmol, IT and measured after 2 hrs; assay type: cell-based; settings: in vivo, other
How it was run: (§1)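 Subcutaneous CT-26 tumors established for 11 days, then compounds given by peritumoral injection; serum collected 2 h later for TNF-α and IL-6.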

[10] = Systemic toxicity in CT26 cells xenografted BALB/c mouse tumor model assessed as reduction in lymphocyte count in peripheral blood at 20 nmol, IT and measured after 24 hrs by hematological analysis; assay type: cell-based; settings: in vivo, other
How it was run: (§2)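 Subcutaneous CT-26 tumors established for 11 days, then compounds given peritumorally; peripheral blood collected 24 h later for hematological analysis of white blood cell and lymphocyte counts.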

[11] = Systemic toxicity in CT26 cells xenografted BALB/c mouse tumor model assessed as increase in serum TNF-alpha level at 20 nmol, IT and measured after 2 hrs; assay type: cell-based; settings: in vivo, other; how it was run: as §1
[12] = Systemic toxicity in CT26 cells xenografted BALB/c mouse tumor model assessed as reduction in white blood count in peripheral blood at 20 nmol, IT and measured after 24 hrs by hematological analysis; assay type: cell-based; settings: in vivo, other; how it was run: as §2
[13] = Systemic toxicity in C57BL/6 mouse assessed as increase in serum TNF-alpha level administered intramuscularly in presence of ovalbumin measured after 1 hr; settings: in vivo, im
How it was run: (§3)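 Mice vaccinated with ovalbumin admixed with adjuvant in PBS, i.m.; serum collected 1 h after injection for IL-6 and TNF-α; one-way ANOVA versus PBS control.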

[14] = test system: Mus musculus; experiment: Induction of T-cell immunity in C57BL/6 mouse splenocytes assessed as increase in CD3+CD8+ tetramer administered intramuscularly on day 1 and as booster dose on day 14 in presence of ovalbumin and SINFEKL MHC specific tetramer measured on day 28 by flow cytometric analysis; assay type: functional, cell-based; settings: time 28.0 day
[15] = Systemic toxicity in C57BL/6 mouse assessed as increase in serum IL-6 level administered intramuscularly in presence of ovalbumin measured after 1 hr; settings: in vivo, im; how it was run: as §3
[16] = test system: Mus musculus; experiment: Immuno-adjuvant activity in C57BL/6 mouse assessed as increase in levels of anti-OVA Ig (A+G+M) administered intramuscularly on day 1 and as booster dose on day 14 in presence of ovalbumin and measured on day 28 by ELISA; assay type: functional, organism-based; settings: time 28.0 day
How it was run: (§4)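 Ovalbumin plus adjuvant in PBS given i.m., boosted on day 14; sera collected at sacrifice on day 28 and anti-OVA antibodies measured; one-way ANOVA versus PBS control.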

[17] = test system: CT26; experiment: Antitumor activity against mouse CT26 cells xenografted in BALB/c mouse assessed as survival rate at 20 nmol, IT administered on day 15,19 and 23 and measured on day 35; assay type: functional
How it was run: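 Subcutaneous CT-26 colon carcinoma in mice. Once tumors were established at day 11, […], compounds were given by peritumoral injection, then three more injections every 4 days. Tumor size was measured every alternate day. Animals were euthanized when a tumor reached 20 mm in any linear dimension. Kaplan–Meier survival was followed until day 35.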

[18] = test system: Mus musculus; experiment: Immuno-adjuvant activity in C57BL/6 mouse assessed as increase in levels of anti-OVA IgG administered intramuscularly on day 1 and as booster dose on day 14 in presence of ovalbumin and measured on day 28 by ELISA; assay type: functional, organism-based; settings: time 28.0 day; how it was run: as §4
[19] = test system: Mus musculus; experiment: Immuno-adjuvant activity in C57BL/6 mouse assessed as increase in levels of anti-OVA IgA administered intramuscularly on day 1 and as booster dose on day 14 in presence of ovalbumin and measured on day 28 by ELISA; assay type: functional, organism-based; settings: time 28.0 day

Sequence of TLR7 and TLR8 (Mus musculus) (P58681 whole entry, looked up): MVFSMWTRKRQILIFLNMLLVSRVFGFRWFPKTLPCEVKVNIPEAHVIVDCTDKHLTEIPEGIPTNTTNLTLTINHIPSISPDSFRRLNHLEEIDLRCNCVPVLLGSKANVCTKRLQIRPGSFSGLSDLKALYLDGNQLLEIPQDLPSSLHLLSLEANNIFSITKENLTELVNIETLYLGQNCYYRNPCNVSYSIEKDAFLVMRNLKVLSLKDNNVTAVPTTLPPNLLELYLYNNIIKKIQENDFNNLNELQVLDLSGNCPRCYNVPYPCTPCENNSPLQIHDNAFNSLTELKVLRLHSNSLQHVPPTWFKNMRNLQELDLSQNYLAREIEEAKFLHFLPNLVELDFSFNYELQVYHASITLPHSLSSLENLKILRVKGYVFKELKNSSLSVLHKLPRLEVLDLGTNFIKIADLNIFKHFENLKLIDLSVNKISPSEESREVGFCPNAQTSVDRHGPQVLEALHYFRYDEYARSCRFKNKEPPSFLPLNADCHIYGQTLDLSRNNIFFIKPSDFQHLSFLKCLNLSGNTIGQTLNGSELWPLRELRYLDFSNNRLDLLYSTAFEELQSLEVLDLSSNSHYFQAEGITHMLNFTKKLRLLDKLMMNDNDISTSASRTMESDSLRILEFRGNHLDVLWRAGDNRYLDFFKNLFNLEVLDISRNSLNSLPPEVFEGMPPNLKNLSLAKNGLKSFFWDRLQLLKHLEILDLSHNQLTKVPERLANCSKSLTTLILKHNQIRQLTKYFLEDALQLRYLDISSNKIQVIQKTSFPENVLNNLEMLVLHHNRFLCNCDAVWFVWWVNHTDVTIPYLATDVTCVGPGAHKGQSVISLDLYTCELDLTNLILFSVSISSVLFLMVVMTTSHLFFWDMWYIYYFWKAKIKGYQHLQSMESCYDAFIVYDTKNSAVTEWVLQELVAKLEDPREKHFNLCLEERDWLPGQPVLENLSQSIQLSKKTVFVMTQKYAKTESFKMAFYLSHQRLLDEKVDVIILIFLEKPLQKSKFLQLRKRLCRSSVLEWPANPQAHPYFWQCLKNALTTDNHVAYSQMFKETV
Sequence of TLR7 and TLR8 (Mus musculus) (P58682 whole entry, looked up): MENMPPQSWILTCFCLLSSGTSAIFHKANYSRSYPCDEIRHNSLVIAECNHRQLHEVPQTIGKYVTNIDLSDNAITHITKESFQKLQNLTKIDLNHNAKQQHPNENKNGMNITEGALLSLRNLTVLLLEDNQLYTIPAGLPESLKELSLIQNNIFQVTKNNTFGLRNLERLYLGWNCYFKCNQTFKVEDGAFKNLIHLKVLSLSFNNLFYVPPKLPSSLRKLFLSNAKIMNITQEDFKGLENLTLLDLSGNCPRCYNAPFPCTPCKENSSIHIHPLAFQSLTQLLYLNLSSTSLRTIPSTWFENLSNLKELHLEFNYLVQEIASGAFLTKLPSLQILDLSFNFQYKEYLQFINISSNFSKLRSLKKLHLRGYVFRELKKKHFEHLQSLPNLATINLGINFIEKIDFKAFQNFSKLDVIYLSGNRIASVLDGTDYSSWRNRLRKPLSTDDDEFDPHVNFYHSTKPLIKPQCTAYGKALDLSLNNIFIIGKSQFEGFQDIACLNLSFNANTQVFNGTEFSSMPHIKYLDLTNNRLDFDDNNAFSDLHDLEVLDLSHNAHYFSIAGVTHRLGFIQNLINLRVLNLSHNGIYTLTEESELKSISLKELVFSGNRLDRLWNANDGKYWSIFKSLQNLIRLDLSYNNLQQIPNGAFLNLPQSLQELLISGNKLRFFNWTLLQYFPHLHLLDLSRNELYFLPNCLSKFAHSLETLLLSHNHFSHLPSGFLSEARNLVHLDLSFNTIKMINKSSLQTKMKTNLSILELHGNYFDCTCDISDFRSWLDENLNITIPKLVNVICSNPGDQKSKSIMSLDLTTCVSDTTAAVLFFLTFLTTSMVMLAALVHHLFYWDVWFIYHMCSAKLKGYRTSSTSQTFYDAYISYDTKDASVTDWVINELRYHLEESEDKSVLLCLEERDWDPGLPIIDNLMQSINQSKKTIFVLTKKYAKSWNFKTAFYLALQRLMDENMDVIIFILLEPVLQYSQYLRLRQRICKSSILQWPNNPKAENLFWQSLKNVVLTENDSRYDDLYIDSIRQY

SMILES | Activity [2] | Activity [1] | Activity [3] | inhibition (INH) [4] | inhibition [5] | inhibition [6] | inhibition [7] | Activity [8] | Activity [9] | Activity [10] | Activity [11] | Activity [12] | Activity [13] | Activity [14] | Activity [15] | Activity [16] | Activity ([17]; time 35.0 day) | Activity [18] | Activity [19] | Survival ([17]; time 35 day)
CCCCc1nc2c(N)nc3ccccc3c2n1Cc1ccc(CNC(=O)NCCCCCC(=O)NCc2ccc(O)c(OC)c2)cc1 | Active | Active | Non-Toxic | 50% | Active | inactive | Active | Active | Non-Toxic | Non-Toxic | Non-Toxic | Non-Toxic | Non-Toxic | inactive | Non-Toxic | Active | Active | Active | Active | 
CCCCCCCCCCCCCCCCCC(=O)NCCCCOn1c(CCCC)nc2c(N)nc3ccccc3c21 [TELRATOLIMOD] |  |  |  |  |  |  |  |  | Non-Toxic | Non-Toxic | Non-Toxic | Non-Toxic |  |  |  |  |  |  |  | 
CCOCc1nc2c(N)nc3ccccc3c2n1CC(C)(C)O [RESIQUIMOD] |  |  |  |  |  |  |  |  | Toxic | Toxic | Toxic | Toxic |  |  |  |  |  |  |  | 
CCCCc1nc2c(N)nc3ccccc3c2n1Cc1ccc(CNC(=O)NCCCNC(=O)/C=C/c2ccc(O)c(OC)c2)cc1 | Active | Active | Non-Toxic | 50% | Active | inactive | Active | Active | Toxic | Toxic | Toxic | Toxic |  |  |  |  |  |  |  | 80%

The next lines start with results.

Activity [2] | SMILES | Activity [1] | Activity [3] | inhibition (INH) [4] | inhibition [5] | inhibition [6] | inhibition [7] | Activity [8] | Activity [9] | Activity [10] | Activity [11] | Activity [12] | Activity [13] | Activity [14] | Activity [15] | Activity [16] | Activity ([17]; time 35.0 day) | Activity [18] | Activity [19] | Survival ([17]; time 35 day)
Active | CCCCc1nc2c(N)nc3ccccc3c2n1Cc1ccc(CNC(=O)c2cc(-c3ccc(O)cc3)ccc2O)cc1 | Active | Toxic | 50% | Active | inactive | Active | Active | Non-Toxic | Non-Toxic |  |  |  |  |  |  |  |  |  | 
Active | CCCCc1nc2c(N)nc3ccccc3c2n1Cc1ccccc1 | Active | Toxic |  |  |  |  | Active | Toxic | Toxic | Toxic | Toxic |  |  |  |  |  |  |  | 
Active | CCCCc1nc2c(N)nc3ccccc3c2n1Cc1ccc(CNC(=O)c2cccc(-c3cccc(O)c3)c2)cc1 | Active | Non-Toxic | 50% | Active | inactive | Active | Active | Non-Toxic | Non-Toxic | Non-Toxic | Non-Toxic | Non-Toxic | inactive | Non-Toxic |  |  |  |  | 
Active | CCCCc1nc2c(N)nc3ccccc3c2n1Cc1ccc(CNC(=O)NCCc2ccc(O)c(O)c2)cc1 | Active | Non-Toxic | 50% | Active | inactive | Active | Active | Non-Toxic | Non-Toxic | Non-Toxic | Non-Toxic | Non-Toxic | inactive | Non-Toxic | Active |  | Active |  | 
Active | CCCCc1nc2c(N)nc3ccccc3c2n1Cc1ccc(CNC(=O)c2ccc(-c3cccc(O)c3)cc2O)cc1 | Active | Toxic | 50% | Active | inactive | Active | Active | Non-Toxic | Non-Toxic | Non-Toxic | Non-Toxic |  |  |  |  |  |  |  | 
